Measured values: ChEMBL document CHEMBL1151781, “Selectivity of inhibitors of endocannabinoid biosynthesis evaluated by activity-based protein profiling” (Bioorg Med Chem Lett, 2008)

Key:
[1] = biological target: T1, Phosphatidylserine lipase ABHD16A (Mus musculus) (UniProt Q9Z1Q2); conditions: Brain, 5 uM
T1 sequence (whole entry): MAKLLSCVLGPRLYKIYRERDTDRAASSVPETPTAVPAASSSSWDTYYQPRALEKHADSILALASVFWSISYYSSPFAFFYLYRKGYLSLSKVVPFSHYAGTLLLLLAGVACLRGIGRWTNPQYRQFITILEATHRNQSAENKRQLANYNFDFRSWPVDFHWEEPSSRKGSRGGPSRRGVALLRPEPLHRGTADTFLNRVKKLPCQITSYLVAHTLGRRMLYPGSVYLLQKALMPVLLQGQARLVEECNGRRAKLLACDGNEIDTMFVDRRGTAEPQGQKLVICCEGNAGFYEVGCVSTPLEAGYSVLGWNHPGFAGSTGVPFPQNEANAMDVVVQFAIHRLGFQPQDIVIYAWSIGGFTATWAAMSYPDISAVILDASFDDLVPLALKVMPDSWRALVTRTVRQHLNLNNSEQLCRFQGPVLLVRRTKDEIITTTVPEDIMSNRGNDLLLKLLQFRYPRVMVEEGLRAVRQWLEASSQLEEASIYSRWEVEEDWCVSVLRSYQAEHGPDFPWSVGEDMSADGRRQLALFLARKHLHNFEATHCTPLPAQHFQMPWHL

[2] = biological target: Tripeptidyl-peptidase 2 (Mus musculus) (UniProt Q64514); conditions: Brain, 5 uM
[3] = biological target: T1, Phosphatidylserine lipase ABHD16A (Mus musculus); assay: Inhibition of BAT5 in mouse brain assessed as reduction in spectral count at 50 uM treated for 30 mins by ABPP-MudPIT assay relative to control; format: tissue-based
Outline: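 Mouse brain proteome was treated with inhibitor at the stated single concentration, or DMSO as control, for 30 min. FP-biotin (5 μM) was then added for 120 min, followed by avidin enrichment and LC-MS (ABPP-MudPIT). Runs were in triplicate. Only hydrolases with >15 average spectral counts in control were quantified. Blockade is the percent reduction in average spectral counts versus DMSO; >60% defined a target.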

Chain of Tripeptidyl-peptidase 2 (Mus musculus) (Q64514 whole entry): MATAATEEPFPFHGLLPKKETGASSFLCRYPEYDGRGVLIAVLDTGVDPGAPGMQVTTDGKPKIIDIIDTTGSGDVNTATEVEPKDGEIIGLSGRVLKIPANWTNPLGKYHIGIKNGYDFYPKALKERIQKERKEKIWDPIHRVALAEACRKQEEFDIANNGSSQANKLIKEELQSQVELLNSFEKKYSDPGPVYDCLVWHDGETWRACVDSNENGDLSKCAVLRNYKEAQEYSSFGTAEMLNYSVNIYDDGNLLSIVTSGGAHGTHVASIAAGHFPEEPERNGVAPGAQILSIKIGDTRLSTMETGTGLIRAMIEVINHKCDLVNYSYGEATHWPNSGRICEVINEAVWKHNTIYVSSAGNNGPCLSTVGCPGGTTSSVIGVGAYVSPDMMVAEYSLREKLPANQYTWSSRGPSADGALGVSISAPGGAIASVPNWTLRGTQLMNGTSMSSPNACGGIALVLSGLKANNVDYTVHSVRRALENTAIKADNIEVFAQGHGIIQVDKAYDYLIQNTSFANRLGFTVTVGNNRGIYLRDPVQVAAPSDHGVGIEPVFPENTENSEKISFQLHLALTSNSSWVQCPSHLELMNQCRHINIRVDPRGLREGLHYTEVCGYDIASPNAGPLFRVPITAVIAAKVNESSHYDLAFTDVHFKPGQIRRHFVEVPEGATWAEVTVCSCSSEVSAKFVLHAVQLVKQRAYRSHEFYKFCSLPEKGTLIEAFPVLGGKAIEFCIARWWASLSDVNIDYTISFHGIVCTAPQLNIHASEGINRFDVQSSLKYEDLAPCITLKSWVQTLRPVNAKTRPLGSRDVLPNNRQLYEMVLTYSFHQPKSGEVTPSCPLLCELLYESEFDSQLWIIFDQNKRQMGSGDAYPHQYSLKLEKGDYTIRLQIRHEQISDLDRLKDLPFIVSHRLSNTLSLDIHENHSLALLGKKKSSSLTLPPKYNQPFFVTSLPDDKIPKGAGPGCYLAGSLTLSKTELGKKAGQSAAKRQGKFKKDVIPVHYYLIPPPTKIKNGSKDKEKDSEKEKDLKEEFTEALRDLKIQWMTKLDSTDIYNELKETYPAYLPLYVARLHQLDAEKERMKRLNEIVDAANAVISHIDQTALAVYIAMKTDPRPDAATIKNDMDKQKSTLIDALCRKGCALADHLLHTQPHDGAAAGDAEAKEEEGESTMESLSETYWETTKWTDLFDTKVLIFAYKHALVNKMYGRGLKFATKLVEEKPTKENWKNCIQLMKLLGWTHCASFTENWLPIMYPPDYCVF

Row | SMILES | inhibition [1] | inhibition [2] | inhibition [3]
1 | CCCCCCCCCCC[C@@H](C[C@@H]1OC(=O)[C@H]1CCCCCC)OC(=O)[C@H](CC(C)C)NC=O [ORLISTAT] | > 60% | > 60% | 
2 | O=C(NCCCCCCNC(=O)ON=C1CCCCC1)ON=C1CCCCC1 |  |  | > 60%
